This is an account of results in PubChem BioAssay.

Experiment [1] in a line: Her2 expression decrease, cell viability multiplex – SKBR3 breast tumor cells, AlphaScreen, ATP viability, primary screen (AID 461;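 active means Her2 level under about 52% in both replicate screens, with viability over 70% of control, limit read from the data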;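 on Her2 level: lower value means less Her2 protein in the cells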;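 on viability: percent of carrier control wells set as 100% viability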). Conditions: SKBR3 Her2 protein level, 18-24 h, measured here: SKBR3 viability, ATP luminescence, at 10 µM. On the technique in general: In Alpha technology, singlet oxygen from a donor bead excites a nearby acceptor bead.
For experiment [2], the target named is Receptor tyrosine-protein kinase erbB-2 (Homo sapiens) (UniProt P04626). Described as above. Particulars: 18-24 h, at 10 µM, stronger effect = lower value.
The nature of experiment [3]: reduced viability of SK-BR-3 breast cancer cells – cell-based, 24 h, human, pilot screen (AID 572;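 active means viability at or below 10% of carrier control in both of two separate runs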;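 further: compound exposure lasted between 18 and 24 h rather than exactly 24 h; 100% = carrier-treated control wells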). Conditions: SK-BR-3 viability, CellTiter-Glo luminescence, at 10 µM, stronger effect = lower value. Background: ATP-based viability assays read luminescence as a measure of living cells.
Experiment [4] can be described thus: HUVEC growth inhibition – cell-based, human, primary screen (AID 575).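 Further: 100% = median of untreated cell wells with 0.1% DMSO on each plate.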 Conditions: HUVEC proliferation, CellTiter-Glo luminescence, 72 h; at 10 µM; stronger effect = lower value. Summed up: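 Timing: 72 h treatment at 37 °C; material: HUVEC primary cells; technique: CellTiter-Glo luminescence measuring cellular ATP; controls: vehicle and MePR control wells; measure: percent of median DMSO-control luminescence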

Experiment [5] in a line: H69AR cell proliferation blockers – human, duplicate replicates, primary screen (AID 580;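 active means viability at or under a set limit in both replicates, limit being median viability minus 3 SD, cut at about 48% in these data, passing the limit was not always enough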;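 further: 100% = mean luminescence of untreated wells and 0% = no signal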). Particulars: H69AR lung tumor cells viability, ATP luminescence, 72 h; at 10 µM; stronger effect = lower value.
Experiment [6] can be described thus: MRP1 drug-resistance reversers in H69AR cells – cell-based, doxorubicin co-treatment, pilot screen (AID 601;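 active means viability loss from added drug above about 55%, and viability with drug at most 40%, in both replicates, limit read from the data, passing the limit was not always enough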). Particulars: CellTiter-Glo, 72 h, at 10 µM; for differential viability (reversal): stronger effect = higher value.
Experiment [7] is described as follows: yeast transport mutant growth inhibition pilot in 384-well plates, post-Golgi transport modulator project (AID 636; in the data active means inhibition above about 31%). Particulars: absorbance 615 nm, about 18 h, stronger effect = higher value.
Experiment [8] can be described thus: growth suppression of yeast trafficking mutant, preliminary HTS, modulators of trafficking downstream of Golgi apparatus project, 1536-format plate, OD 615 nm (AID 637; in the data active means inhibition above about 30%). Particulars: yeast transport mutant growth, absorbance 615 nm, 18 h; stronger effect = higher value.
Setting [9] is: H69AR cells + 2 uM doxorubicin, measured here: viability with 2 uM doxorubicin, stronger effect = lower value.
The mark [10] stands for this setting: H69AR cells, compound alone cytotoxicity.

Structures are written as SMILES. The source made the active and inactive calls.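 How the source made its calls, unless noted: active means viability at or below 30% in both replicate assays; inconclusive means viability at or below 30% in just one of the two assays; inactive means the rest.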

Sequence of Receptor tyrosine-protein kinase erbB-2 (Homo sapiens) (P04626 whole entry, looked up): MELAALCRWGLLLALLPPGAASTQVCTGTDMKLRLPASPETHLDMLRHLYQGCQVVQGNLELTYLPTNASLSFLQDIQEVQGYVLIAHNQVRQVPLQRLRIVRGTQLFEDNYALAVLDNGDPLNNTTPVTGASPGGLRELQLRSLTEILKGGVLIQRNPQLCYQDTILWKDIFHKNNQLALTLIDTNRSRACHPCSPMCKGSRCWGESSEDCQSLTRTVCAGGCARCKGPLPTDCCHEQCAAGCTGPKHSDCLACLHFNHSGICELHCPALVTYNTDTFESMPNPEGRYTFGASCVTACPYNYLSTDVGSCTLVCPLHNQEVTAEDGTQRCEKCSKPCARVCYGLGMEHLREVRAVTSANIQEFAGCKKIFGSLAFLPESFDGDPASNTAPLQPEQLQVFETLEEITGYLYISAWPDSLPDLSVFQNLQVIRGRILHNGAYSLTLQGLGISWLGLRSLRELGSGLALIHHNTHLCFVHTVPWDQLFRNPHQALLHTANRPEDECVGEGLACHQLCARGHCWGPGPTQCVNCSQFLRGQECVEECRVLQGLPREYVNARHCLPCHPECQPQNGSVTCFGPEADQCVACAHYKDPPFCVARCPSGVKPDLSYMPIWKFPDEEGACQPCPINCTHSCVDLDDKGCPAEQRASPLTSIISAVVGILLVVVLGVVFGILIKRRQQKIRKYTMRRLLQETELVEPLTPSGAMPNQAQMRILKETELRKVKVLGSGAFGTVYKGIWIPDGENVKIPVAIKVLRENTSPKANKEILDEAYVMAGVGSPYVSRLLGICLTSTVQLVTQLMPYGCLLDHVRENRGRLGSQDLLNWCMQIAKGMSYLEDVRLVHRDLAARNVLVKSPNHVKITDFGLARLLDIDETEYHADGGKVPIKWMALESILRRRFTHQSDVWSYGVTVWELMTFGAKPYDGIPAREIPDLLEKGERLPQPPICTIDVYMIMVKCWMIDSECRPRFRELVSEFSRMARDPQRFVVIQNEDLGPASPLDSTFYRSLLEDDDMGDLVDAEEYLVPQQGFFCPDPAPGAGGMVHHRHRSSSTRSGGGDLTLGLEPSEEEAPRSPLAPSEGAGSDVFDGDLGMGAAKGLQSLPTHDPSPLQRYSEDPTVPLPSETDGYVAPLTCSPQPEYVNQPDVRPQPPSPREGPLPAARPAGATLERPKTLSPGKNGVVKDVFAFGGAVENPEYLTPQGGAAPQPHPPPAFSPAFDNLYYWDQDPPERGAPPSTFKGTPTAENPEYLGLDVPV

On to `COc1cccc(NC(=O)CSc2nnnn2C(C)C)c1`, for which the viability (usually a read-out of living cells in per cent, often relative to untreated cells) in experiment [1] was 118%; in experiment [3], 118% (inactive); in experiment [4], 97.9% (inactive); in experiment [5] it was 103% (inactive); in experiment [6] (setting [9]) it was 89.7%; in experiment [6] (setting [10]), 103%. Besides, the Her2 level in experiment [2] is 86.5% (inactive). Besides, in experiment [6] (H69AR cells + 2 uM doxorubicin), the differential viability (reversal) is 13.7% (inactive). Moreover, the inhibition – broadly, the change of the read-out against control, counted positive when it falls – is -3.65% (inactive) in experiment [7] and 0.79% (inactive) in experiment [8].

`CCOC(=O)c1[nH]c(C)c(C(=O)Nc2ccccc2C)c1C`: the viability in experiment [1] was 79.5%; in experiment [3], 79.5% (inactive); in experiment [4], 60.8% (inactive); in experiment [5] it was 19.3% (active); in experiment [6] (setting [9]), 65.9%; in experiment [6] (setting [10]), 19.3%. For the same molecule, the Her2 level in experiment [2] is 85% (inactive). In experiment [6] (H69AR cells + 2 uM doxorubicin), the differential viability (reversal) is -46.6% (inactive). Besides, the inhibition was -0.9% (inactive) in experiment [7] and 3.67% (inactive) in experiment [8].

As to `CCN(CC)C(=O)C1=C(C)NC(=O)NC1c1c(F)cccc1Cl` (stereo not given), the viability was 108% in experiment [1]; 108% (inactive) in experiment [3]; 96.8% (inactive) in experiment [4]; 101% (inactive) in experiment [5]; 87.2% in experiment [6] (setting [9]); 101% in experiment [6] (setting [10]). For the same molecule, the Her2 level in experiment [2] is 108% (inactive). In experiment [6] (H69AR cells + 2 uM doxorubicin), the differential viability (reversal) was 13.7% (inactive). The results for the inhibition in experiment [7] and in experiment [8] were -3.82% (inactive) and 4.92% (inactive), respectively.

Take `Cc1c(C)c2cc(Cl)c(O)c(CN3CCCCC3)c2oc1=O`: the viability was 97.5% in experiment [1]; 97.5% (inactive) in experiment [3]; 102% (inactive) in experiment [4]; 99% (inactive) in experiment [5]; 95.5% in experiment [6] (setting [9]); 99% in experiment [6] (setting [10]). The Her2 level in experiment [2] was 112% (inactive). In addition, the differential viability (reversal) in experiment [6] (H69AR cells + 2 uM doxorubicin) is 3.51% (inactive). Also, the inhibition in experiment [7] is 1.18% (inactive); in experiment [8] it was 5.57% (inactive).

For `CC1(C)Cc2c(sc3c2c(=N)n(Cc2ccco2)c(=O)n3Cc2ccccc2)CO1`, the viability was 98.5% in experiment [1]; 98.5% (inactive) in experiment [3]; 90.1% (inactive) in experiment [4]; 71.9% (inactive) in experiment [5]; 43% in experiment [6] (setting [9]); 71.9% in experiment [6] (setting [10]). The Her2 level in experiment [2] was 88.5% (inactive). The differential viability (reversal) in experiment [6] (H69AR cells + 2 uM doxorubicin) is 28.9% (inactive). In addition, the inhibition was -1.82% (inactive) in experiment [7] and -1.27% (inactive) in experiment [8].

Regarding `O=C(C1CCC(CNS(=O)(=O)c2cccc3cccnc23)CC1)N1CCCC1` (stereo not given), the viability in experiment [1] is 98.5%; in experiment [3], 98.5% (inactive); in experiment [4], 99.9% (inactive); in experiment [5] it was 99.9% (inactive); in experiment [6] (setting [9]), 96.6%; in experiment [6] (setting [10]) it was 99.9%. Also, the Her2 level in experiment [2] is 104% (inactive). In addition, the differential viability (reversal) in experiment [6] (H69AR cells + 2 uM doxorubicin) was 3.37% (inactive). Besides, the results for the inhibition in experiment [7] and in experiment [8] were -1.07% (inactive) and -6.72% (inactive), respectively.

`CC(C)OP(=O)(c1ccc(N(C)C)cc1)C(O)c1ccccc1F` (stereo not given): the viability in experiment [1] is 128%; in experiment [3] it was 128% (inactive); in experiment [4], 103% (inactive); in experiment [5], 106% (inactive); in experiment [6] (setting [9]), 87.5%; in experiment [6] (setting [10]), 106%. Further, the Her2 level in experiment [2] was 113% (inactive). Further, the differential viability (reversal) in experiment [6] (H69AR cells + 2 uM doxorubicin) is 19% (inactive). Also, the inhibition in experiment [7] was -4.93% (inactive); in experiment [8], 3.06% (inactive).

With `CCOC(=O)CSc1nn(C)c(=S)s1`, the viability is 97.5% in experiment [1]; 97.5% (inactive) in experiment [3]; 73.2% (inactive) in experiment [4]; 102% (inactive) in experiment [5]; 94.9% in experiment [6] (setting [9]); 102% in experiment [6] (setting [10]). Moreover, the Her2 level in experiment [2] was 106% (inactive). Further, in experiment [6] (H69AR cells + 2 uM doxorubicin), the differential viability (reversal) is 7.25% (inactive). In addition, the inhibition in experiment [7] is -2.4% (inactive); in experiment [8] it was -1.5% (inactive).

For `CC(C)=CCC(C)(C)C1OCCN1C(=O)c1ccccc1` (stereo not given), the viability was 84.5% in experiment [1]; 84.5% (inactive) in experiment [3]; 82.4% (inactive) in experiment [4]; 98% (inactive) in experiment [5]; 89.3% in experiment [6] (setting [9]); 98% in experiment [6] (setting [10]). Further, the Her2 level in experiment [2] was 99% (inactive). For the same molecule, the differential viability (reversal) in experiment [6] (H69AR cells + 2 uM doxorubicin) is 8.65% (inactive). Moreover, the values for the inhibition in experiment [7] and in experiment [8] were -3.77% (inactive) and 2.3% (inactive), respectively.

As to `COc1ccccc1-c1nc(SCc2ccccn2)n[nH]1`, the viability was 104% in experiment [1]; 104% (inactive) in experiment [3]; 98.3% (inactive) in experiment [4]; 97.2% (inactive) in experiment [5]; 91.9% in experiment [6] (setting [9]); 97.2% in experiment [6] (setting [10]). Further, in experiment [2], the Her2 level was 78.5% (inactive). In experiment [6] (H69AR cells + 2 uM doxorubicin), the differential viability (reversal) is 5.32% (inactive). For the same molecule, the values for the inhibition in experiment [7] and in experiment [8] were -1.89% (inactive) and -2.06% (inactive), respectively.

With `O=C(NCc1ccco1)c1c2c(nc3ccccc13)CCC2`, the viability was 108% in experiment [1]; 108% (inactive) in experiment [3]; 82.4% (inactive) in experiment [4]; 80.7% (inactive) in experiment [5]; 77.5% in experiment [6] (setting [9]); 80.7% in experiment [6] (setting [10]). The Her2 level in experiment [2] is 80% (inactive). Moreover, the differential viability (reversal) in experiment [6] (H69AR cells + 2 uM doxorubicin) was 3.16% (inactive). In addition, the inhibition was -6.4% (inactive) in experiment [7] and 3.23% (inactive) in experiment [8].

Consider `CC(NC(=O)c1ccc2c(c1)OCO2)C(c1cccs1)N1CCOCC1` (stereo not given), for which the viability is 97.5% in experiment [1]; 97.5% (inactive) in experiment [3]; 106% (inactive) in experiment [4]; 105% (inactive) in experiment [5]; 91.1% in experiment [6] (setting [9]); 105% in experiment [6] (setting [10]). Moreover, the Her2 level in experiment [2] is 82.5% (inactive). Further, the differential viability (reversal) in experiment [6] (H69AR cells + 2 uM doxorubicin) is 13.5% (inactive). Further, the inhibition is -4.81% (inactive) in experiment [7] and -0.95% (inactive) in experiment [8].

Consider `CCCCc1nc2n[nH]c(N)c2c2c1CCCC2`, for which the viability in experiment [1] was 138%; in experiment [3] it was 138% (inactive); in experiment [4], 59.9% (inactive); in experiment [5], 92.3% (inactive); in experiment [6] (setting [9]), 85.6%; in experiment [6] (setting [10]), 92.3%. In addition, the Her2 level in experiment [2] was 96% (inactive). Besides, the differential viability (reversal) in experiment [6] (H69AR cells + 2 uM doxorubicin) was 6.68% (inactive). For the same molecule, the inhibition was -5.47% (inactive) in experiment [7] and -0.82% (inactive) in experiment [8].

As to `CCCCn1c(CN(C)Cc2ccccc2)nc2c1c(=O)n(C)c(=O)n2C`, the viability in experiment [1] was 83%; in experiment [3], 83% (inactive); in experiment [4] it was 71.1% (inactive); in experiment [5], 71.6% (inactive); in experiment [6] (setting [9]), 79.6%; in experiment [6] (setting [10]) it was 71.6%. Further, in experiment [2], the Her2 level was 101% (inactive). Moreover, in experiment [6] (H69AR cells + 2 uM doxorubicin), the differential viability (reversal) was -7.99% (inactive). In addition, the inhibition was -3.24% (inactive) in experiment [7] and -0.63% (inactive) in experiment [8].
